Assay results from ChEMBL document CHEMBL1125585, “(Methoxyalkyl)thiazoles: a new series of potent, selective, and orally active 5-lipoxygenase inhibitors displaying high enantioselectivity” (J Med Chem, 1991).

What was measured:
[1] = molecular target: T1, Polyunsaturated fatty acid 5-lipoxygenase (Homo sapiens, UniProt P09917); experiment: Inhibition of 5-lipoxygenase in human whole blood.; format: tissue-based
T1 sequence (P09917 whole entry): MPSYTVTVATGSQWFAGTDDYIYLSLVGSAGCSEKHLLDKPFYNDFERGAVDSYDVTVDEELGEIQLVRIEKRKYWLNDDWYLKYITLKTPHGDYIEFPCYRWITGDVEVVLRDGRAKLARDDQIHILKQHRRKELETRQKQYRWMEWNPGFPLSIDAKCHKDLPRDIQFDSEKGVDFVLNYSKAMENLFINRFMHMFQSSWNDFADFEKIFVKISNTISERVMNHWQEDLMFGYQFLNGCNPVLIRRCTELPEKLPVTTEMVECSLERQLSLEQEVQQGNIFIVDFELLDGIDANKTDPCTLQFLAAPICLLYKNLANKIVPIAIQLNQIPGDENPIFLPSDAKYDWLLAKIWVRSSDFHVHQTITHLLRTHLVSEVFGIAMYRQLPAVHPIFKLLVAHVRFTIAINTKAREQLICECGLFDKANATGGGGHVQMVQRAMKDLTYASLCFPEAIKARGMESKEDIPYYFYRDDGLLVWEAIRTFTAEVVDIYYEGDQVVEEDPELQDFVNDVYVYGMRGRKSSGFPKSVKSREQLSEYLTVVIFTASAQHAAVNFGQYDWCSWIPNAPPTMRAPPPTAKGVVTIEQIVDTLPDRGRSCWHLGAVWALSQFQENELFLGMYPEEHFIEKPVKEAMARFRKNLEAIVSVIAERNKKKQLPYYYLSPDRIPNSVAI
Method in brief: (§1)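 Eicosanoid (LTB4, PGE2, TXB2) generation measured in vitro in heparinised rat or human whole blood; IC50s given ± SE with the number of determinations.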

[2] = molecular target: T2, Polyunsaturated fatty acid 5-lipoxygenase (Mus musculus, UniProt P48999); experiment: Inhibition of 5-lipoxygenase in mouse macrophages.
T2 sequence (P48999 whole entry): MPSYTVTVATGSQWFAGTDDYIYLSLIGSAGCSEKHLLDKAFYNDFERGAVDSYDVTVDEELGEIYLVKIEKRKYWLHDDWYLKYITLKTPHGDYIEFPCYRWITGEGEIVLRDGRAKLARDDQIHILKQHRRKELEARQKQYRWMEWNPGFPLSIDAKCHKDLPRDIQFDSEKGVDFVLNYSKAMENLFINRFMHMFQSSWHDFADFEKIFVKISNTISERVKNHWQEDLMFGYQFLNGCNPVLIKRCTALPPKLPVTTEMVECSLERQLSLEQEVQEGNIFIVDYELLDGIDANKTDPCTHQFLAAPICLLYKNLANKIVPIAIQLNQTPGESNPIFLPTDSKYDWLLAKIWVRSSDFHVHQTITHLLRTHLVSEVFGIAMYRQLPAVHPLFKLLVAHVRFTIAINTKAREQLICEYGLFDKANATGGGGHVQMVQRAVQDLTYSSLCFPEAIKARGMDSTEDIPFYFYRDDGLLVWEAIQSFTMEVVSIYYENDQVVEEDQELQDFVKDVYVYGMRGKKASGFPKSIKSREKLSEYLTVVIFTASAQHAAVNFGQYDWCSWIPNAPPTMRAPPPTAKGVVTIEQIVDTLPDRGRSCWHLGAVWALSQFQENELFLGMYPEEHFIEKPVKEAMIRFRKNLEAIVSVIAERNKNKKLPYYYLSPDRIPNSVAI
Method in brief: (§2)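 LTC4 and PGE2 synthesis measured in plasma-free cultures of murine peritoneal macrophages.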

[3] = molecular target: T3, Polyunsaturated fatty acid 5-lipoxygenase (Rattus norvegicus, UniProt P12527); experiment: Compound was tested for the inhibition of 5-lipoxygenase (5-Lpo) in rat whole blood.; format: tissue-based; method in brief: as §1
T3 sequence (P12527 whole entry): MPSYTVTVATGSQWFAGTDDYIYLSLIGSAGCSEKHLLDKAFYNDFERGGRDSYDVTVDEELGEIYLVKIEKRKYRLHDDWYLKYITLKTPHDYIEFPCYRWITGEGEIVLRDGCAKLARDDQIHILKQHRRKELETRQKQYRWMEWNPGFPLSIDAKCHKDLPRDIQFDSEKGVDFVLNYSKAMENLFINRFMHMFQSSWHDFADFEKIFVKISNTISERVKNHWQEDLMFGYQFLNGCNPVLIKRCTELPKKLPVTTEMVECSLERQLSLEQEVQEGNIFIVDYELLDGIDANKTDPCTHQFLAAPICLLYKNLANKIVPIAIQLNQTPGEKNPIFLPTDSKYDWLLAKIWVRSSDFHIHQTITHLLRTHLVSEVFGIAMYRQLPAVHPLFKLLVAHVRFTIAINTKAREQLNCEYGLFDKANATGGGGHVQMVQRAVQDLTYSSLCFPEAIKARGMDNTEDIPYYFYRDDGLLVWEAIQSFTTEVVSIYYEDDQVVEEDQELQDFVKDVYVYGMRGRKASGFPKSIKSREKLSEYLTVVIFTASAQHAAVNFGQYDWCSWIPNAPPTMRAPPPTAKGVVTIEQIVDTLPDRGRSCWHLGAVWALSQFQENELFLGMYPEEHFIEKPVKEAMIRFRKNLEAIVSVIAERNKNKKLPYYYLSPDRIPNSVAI

[4] = molecular target: T3, Polyunsaturated fatty acid 5-lipoxygenase; experiment: Compound was tested for the inhibition of 5-lipoxygenase (5-LPO) in rat basophilic leukemia (RBL) cells.; format: cell-based, RBL-1
Method in brief: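 Cell-free 5-LPO activity was measured spectrophotometrically. The enzyme source was the high-speed supernatant of rat basophilic leukemia (RBL) cells.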

Homo sapiens [5] = species on record: Homo sapiens; experiment: In vitro inhibition of LTB4 synthesis in human whole blood.; format: functional; method in brief: as §1
Rattus norvegicus [6] = species on record: Rattus norvegicus; experiment: In vitro inhibition of TXB2 synthesis against rat whole blood.
Rattus norvegicus [7] = experiment: Compound was evaluated ex vivo for inhibition of LTB4 synthesis in rat on oral administration.; format: functional
Method in brief: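 Rats dosed orally at 1 mL/kg with a suspension made by mixing 300 µL of compound in DMSO into 15 mL of 0.5% hydroxypropyl methyl cellulose with 0.1% polysorbate 80. Controls got the same volume of vehicle. After 1 h the animals were killed and bled, and LTB4 and TXB2 synthesis was measured in the blood ex vivo, n = 5 per point.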

Mus musculus [8] = species on record: Mus musculus; experiment: In vitro inhibition of PGE-2 synthesis in plasma free mouse macrophages.; format: functional; method in brief: as §2
Homo sapiens [9] = species on record: Homo sapiens; experiment: In vitro inhibition of TXB2 synthesis in human whole blood.; format: functional; method in brief: as §1
Rattus norvegicus [10] = species on record: Rattus norvegicus; experiment: In vitro inhibition of LTB4 synthesis in rat whole blood.; format: functional; method in brief: as §1
Mus musculus [11] = species on record: Mus musculus; experiment: In vitro inhibition of LTC4 synthesis in plasma free mouse macrophages.; format: functional; method in brief: as §2
Rattus norvegicus [12] = species on record: Rattus norvegicus; experiment: In vitro inhibition of PGE-2 synthesis against rat whole blood.; format: functional; conditions: in the assay text read “TXB2” for “PGE-2”; method in brief: as §1

SMILES	IC50 [1] [µM]	IC50 [2] [µM]	other results
CCC(O)(c1cccc(OCCCc2ccccc2)c1)c1nccs1 (configuration not stated)	11	–	–
COC(c1cccc(OCc2ccc3ccccc3c2)c1)c1nccs1 (configuration not stated)	7	0.3	IC50 [3]: 6 µM
CCC(OC)(c1cccc(OCc2ccc(F)c(F)c2)c1)c1nccs1 (configuration not stated)	40	0.8	–
CCC(OC)(c1ccc(OCc2ccc3ccccc3c2)cc1)c1nccs1 (configuration not stated)	~40	–	–
CCC(OC)(c1cccc(OCc2ccc3ccccc3c2)c1)c1cncs1 (configuration not stated)	6.3	–	–
CCC(OC)(c1cccc(OCc2cccc3ccccc23)c1)c1nccs1 (configuration not stated)	4.8	–	–
c1ccc2cc(COc3ccc4c(c3)C(c3nccs3)CC4)ccc2c1 (configuration not stated)	> 40	–	–
Cc1cnc(C(O)c2cccc(OCc3ccc4ccccc4c3)c2)[nH]1 (configuration not stated)	–	–	IC50 [3]: > 30 µM
CCC(O)(c1cccc(OCC#Cc2cccc(C)c2)c1)c1nccs1 (configuration not stated)	2.5	–	–
CCC(O)(c1cccc(OC/C=C/c2ccccc2)c1)c1nccs1 (configuration not stated)	0.8	0.006	–
CCC(OC)(c1nccs1)c1ccccc1OCc1ccc2ccccc2c1 (configuration not stated)	> 40	–	–
CCCCCCCCCCOc1cccc(C(O)c2nc(C)c[nH]2)c1 (configuration not stated)	–	–	IC50 [3]: > 30 µM
CCC(O)(c1cccc(OCc2ccc(Cl)c(Cl)c2)c1)c1nccs1 (configuration not stated)	1.1	–	–
CC(C)C(O)(c1cccc(OCc2ccc3ccccc3c2)c1)c1nccs1 (configuration not stated)	40	1	–
OC(c1cccc(OCc2ccc3ccccc3c2)c1)c1nccs1 (configuration not stated)	–	–	IC50 [3]: 30 µM
COC1(c2nccs2)CCc2ccc(OCc3ccc4ccccc4c3)cc21 (single isomer, unassigned; (+))	0.5	< 0.03	IC50 [4]: 0.13 µM
COC(C)(c1cccc(OCc2ccc3ccccc3c2)c1)c1nccs1 (stereo in doubt; 2o)	~40	2	–
COC(C)(c1cccc(OCc2ccc3ccccc3c2)c1)c1nccs1 (stereo in doubt; 2p)	0.7	0.03	–
CC(c1cc2ccccc2s1)N(O)C(N)=O (configuration not stated) [ZILEUTON]	–	–	IC50 (Homo sapiens [5]): 2 µM; IC50 (Rattus norvegicus [6]): 25 µM; ED50 (Rattus norvegicus [7]): 5 mg/kg; IC50 (Mus musculus [8]): 27 µM; IC50 (Homo sapiens [9]): 25 µM; IC50 (Rattus norvegicus [10]): 2 µM; IC50 (Mus musculus [11]): 1.2 µM

More lines, main results first:

IC50 [1] [µM]	IC50 [2] [µM]	SMILES	other results
0.6	–	CCC(OC)(c1cccc(OCc2ccc3ccccc3c2)c1)c1cscn1 (configuration not stated)	–
> 40	–	COC1(c2nccs2)CCc2c(OCc3ccc4ccccc4c3)cccc21 (configuration not stated)	–
8.8	0.08	CCCC(O)(c1cccc(OCc2ccc3ccccc3c2)c1)c1nccs1 (configuration not stated)	–
> 40	–	COC1CCc2ccc(OCc3ccc4ccccc4c3)cc21 (configuration not stated)	–
~40	–	Cc1cnc(C(C)(O)c2cccc(OCc3ccc4ccccc4c3)c2)s1 (configuration not stated)	–
~40	0.82	CCC(OC)(c1cccc(OCc2ccc3ccccc3c2)c1)c1nc(C)cs1 (configuration not stated)	–
0.5	0.005	COC(C)(c1cccc(OCc2ccc3ccccc3c2)c1)c1nccs1 (configuration not stated)	IC50 [3]: 0.8 µM
1	0.03	CCC(O)(c1cccc(OCC#Cc2ccccc2)c1)c1nccs1 (configuration not stated)	–
0.7	0.014	COC1(c2nccs2)CCc2ccc(OCc3ccc4ccccc4c3)cc21 (racemic)	IC50 [4]: 0.8 µM
> 40	1.5	COC1(c2nccs2)CCc2ccc(OCc3ccc4ccccc4c3)cc21 (single isomer, unassigned; (-))	IC50 [4]: > 20 µM
–	0.008	CCC(OC)(c1cccc(OCc2ccc3ccccc3c2)c1)c1nccs1 (configuration not stated) [ZM-211965]	IC50 (Rattus norvegicus [12]): > 100 µM; IC50 (Homo sapiens [5]): 0.4 µM; IC50 [3]: 0.5 µM; ED50 (Rattus norvegicus [7]): 10 mg/kg; IC50 (Mus musculus [8]): > 50 µM; IC50 (Homo sapiens [9]): > 100 µM; IC50 (Rattus norvegicus [10]): 0.5 µM; IC50 (Mus musculus [11]): 0.008 µM
